Laboratory results published in ChEMBL document CHEMBL3734675, “Synthesis, antimycobacterial and antibacterial activity of fluoroquinolone derivatives containing an 3-alkoxyimino-4-(cyclopropylanimo)methylpyrrolidine moiety” (2015).
≈ marks a conversion by molar mass, not a printed value.

Experiments:
Type in all cases: functional
[1] = tested on: Mycobacterium tuberculosis; assay: Antimycobacterial activity against Mycobacterium tuberculosis H37Rv ATCC 27294 incubated for 7 days by microplate Alamar Blue assay; details: H37Rv ATCC 27294, 168 h
In short: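 Fluorescence read-out. MIC is the lowest concentration that reduces fluorescence by at least 90% relative to the mean of replicate bacterium-only controls. Isoniazid and rifampicin were included as reference drugs.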

Escherichia coli [2] = assay: Antibacterial activity against Escherichia coli ATCC 25922 after 18 to 24 hrs by two-fold serial dilution method
In short: (§1)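 Twofold serial dilution in agar media against Gram-positive and Gram-negative strains. Plates incubated at 35 °C for 18–24 h. MIC read as the lowest compound concentration giving complete inhibition of bacterial growth.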

Escherichia coli [3] = assay: Antibacterial activity against extended-spectrum beta-lactamase producing Escherichia coli 14-1 after 18 to 24 hrs by two-fold serial dilution method; in short: as §1
Escherichia coli [4] = assay: Antibacterial activity against extended-spectrum beta-lactamase producing Escherichia coli 14-2 after 18 to 24 hrs by two-fold serial dilution method; in short: as §1
Escherichia coli [5] = assay: Antibacterial activity against Escherichia coli 14-1 after 18 to 24 hrs by two-fold serial dilution method; in short: as §1
Escherichia coli [6] = assay: Antibacterial activity against Escherichia coli 14-2 after 18 to 24 hrs by two-fold serial dilution method; in short: as §1
Klebsiella pneumoniae [7] = assay: Antibacterial activity against extended-spectrum beta-lactamase producing Klebsiella pneumoniae 14-17 after 18 to 24 hrs by two-fold serial dilution method; in short: as §1
Klebsiella pneumoniae [8] = assay: Antibacterial activity against extended-spectrum beta-lactamase producing Klebsiella pneumoniae 14-18 after 18 to 24 hrs by two-fold serial dilution method; in short: as §1
Klebsiella pneumoniae [9] = assay: Antibacterial activity against extended-spectrum beta-lactamase producing Klebsiella pneumoniae 14-19 after 18 to 24 hrs by two-fold serial dilution method; in short: as §1
Klebsiella pneumoniae [10] = assay: Antibacterial activity against Klebsiella pneumoniae 14-1 after 18 to 24 hrs by two-fold serial dilution method; in short: as §1
Klebsiella pneumoniae [11] = assay: Antibacterial activity against Klebsiella pneumoniae 14-2 after 18 to 24 hrs by two-fold serial dilution method; in short: as §1
Klebsiella pneumoniae [12] = assay: Antibacterial activity against Klebsiella pneumoniae 14-3 after 18 to 24 hrs by two-fold serial dilution method; in short: as §1
Klebsiella pneumoniae [13] = assay: Antibacterial activity against Klebsiella pneumoniae 14-4 after 18 to 24 hrs by two-fold serial dilution method; in short: as §1
Pseudomonas aeruginosa [14] = assay: Antibacterial activity against Pseudomonas aeruginosa ATCC 27853 after 18 to 24 hrs by two-fold serial dilution method; in short: as §1
Pseudomonas aeruginosa [15] = assay: Antibacterial activity against Pseudomonas aeruginosa 14-9 after 18 to 24 hrs by two-fold serial dilution method; in short: as §1
Pseudomonas aeruginosa [16] = assay: Antibacterial activity against Pseudomonas aeruginosa 14-14 after 18 to 24 hrs by two-fold serial dilution method; in short: as §1
Pseudomonas aeruginosa [17] = assay: Antibacterial activity against Pseudomonas aeruginosa 14-15 after 18 to 24 hrs by two-fold serial dilution method; in short: as §1
Pseudomonas aeruginosa [18] = assay: Antibacterial activity against Pseudomonas aeruginosa 14-16 after 18 to 24 hrs by two-fold serial dilution method; in short: as §1
Staphylococcus aureus [19] = assay: Antibacterial activity against Staphylococcus aureus CMCC 26003 after 18 to 24 hrs by two-fold serial dilution method; in short: as §1
Staphylococcus aureus [20] = assay: Antibacterial activity against methicillin-sensitive Staphylococcus aureus 14-1 after 18 to 24 hrs by two-fold serial dilution method; in short: as §1
Staphylococcus aureus [21] = assay: Antibacterial activity against methicillin-sensitive Staphylococcus aureus 14-3 after 18 to 24 hrs by two-fold serial dilution method; in short: as §1
Staphylococcus aureus [22] = assay: Antibacterial activity against methicillin-sensitive Staphylococcus aureus 14-4 after 18 to 24 hrs by two-fold serial dilution method; in short: as §1
Staphylococcus aureus [23] = assay: Antibacterial activity against methicillin-resistant Staphylococcus aureus 14-4 after 18 to 24 hrs by two-fold serial dilution method
In short: (§2)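 Agar media, standard twofold serial dilution. MIC is the lowest concentration giving complete inhibition of bacterial growth after incubation at 35 °C for 18–24 h. Ciprofloxacin and levofloxacin were run as comparators.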

Staphylococcus aureus [24] = assay: Antibacterial activity against methicillin-resistant Staphylococcus aureus 14-5 after 18 to 24 hrs by two-fold serial dilution method; in short: as §2
[25] = tested on: Staphylococcus epidermidis; assay: Antibacterial activity against methicillin-sensitive Staphylococcus epidermidis 14-2 after 18 to 24 hrs by two-fold serial dilution method; in short: as §1
[26] = tested on: Staphylococcus epidermidis; assay: Antibacterial activity against methicillin-resistant Staphylococcus epidermidis 14-21 after 18 to 24 hrs by two-fold serial dilution method; in short: as §2
[27] = tested on: Staphylococcus epidermidis; assay: Antibacterial activity against methicillin-resistant Staphylococcus epidermidis 14-22 after 18 to 24 hrs by two-fold serial dilution method; in short: as §2
[28] = tested on: Staphylococcus epidermidis; assay: Antibacterial activity against methicillin-resistant Staphylococcus epidermidis 14-37 after 18 to 24 hrs by two-fold serial dilution method; in short: as §2
[29] = tested on: Staphylococcus epidermidis; assay: Antibacterial activity against methicillin-resistant Staphylococcus epidermidis 14-39 after 18 to 24 hrs by two-fold serial dilution method; in short: as §2
Streptococcus pneumoniae = assay: Antibacterial activity against methicillin-resistant Streptococcus pneumoniae ATCC 19615 after 18 to 24 hrs by two-fold serial dilution method; in short: as §2
Enterococcus faecium [30] = assay: Antibacterial activity against Enterococcus faecium 14-2 after 18 to 24 hrs by two-fold serial dilution method; in short: as §1
Enterococcus faecium [31] = assay: Antibacterial activity against Enterococcus faecium 14-5 after 18 to 24 hrs by two-fold serial dilution method; in short: as §1
Enterococcus faecium [32] = assay: Antibacterial activity against Enterococcus faecium 14-6 after 18 to 24 hrs by two-fold serial dilution method; in short: as §1
Enterococcus faecalis [33] = assay: Antibacterial activity against Enterococcus faecalis 14-1 after 18 to 24 hrs by two-fold serial dilution method; in short: as §1
Enterococcus faecalis [34] = assay: Antibacterial activity against Enterococcus faecalis 14-2 after 18 to 24 hrs by two-fold serial dilution method; in short: as §1

CCO/N=C1/CN(c2nc3c(cc2F)c(=O)c(C(=O)O)cn3-c2nc(N)c(F)cc2F)CC1(C)CNC1CC1 (stereo not given)
MIC90 [1]: 27.7 µg/mL (≈ 50.9 µM) | MIC (Escherichia coli [2]): 32 µg/mL (≈ 58.7 µM) | MIC (Escherichia coli [3]): 64 µg/mL (≈ 117 µM) | MIC (Escherichia coli [4]): > 128 µg/mL | MIC (Escherichia coli [5]): > 128 µg/mL | MIC (Escherichia coli [6]): 128 µg/mL (≈ 235 µM) | MIC (Klebsiella pneumoniae [7]): > 128 µg/mL | MIC (Klebsiella pneumoniae [8]): > 128 µg/mL | MIC (Klebsiella pneumoniae [9]): > 128 µg/mL | MIC (Klebsiella pneumoniae [10]): > 128 µg/mL | MIC (Klebsiella pneumoniae [11]): > 128 µg/mL | MIC (Klebsiella pneumoniae [12]): > 128 µg/mL | MIC (Klebsiella pneumoniae [13]): > 128 µg/mL | MIC (Pseudomonas aeruginosa [14]): 128 µg/mL (≈ 235 µM) | MIC (Pseudomonas aeruginosa [15]): 64 µg/mL (≈ 117 µM) | MIC (Pseudomonas aeruginosa [16]): 128 µg/mL (≈ 235 µM) | MIC (Pseudomonas aeruginosa [17]): 128 µg/mL (≈ 235 µM) | MIC (Pseudomonas aeruginosa [18]): > 128 µg/mL | MIC (Staphylococcus aureus [19]): 0.5 µg/mL (≈ 0.917 µM) | MIC (Staphylococcus aureus [20]): 32 µg/mL (≈ 58.7 µM) | MIC (Staphylococcus aureus [21]): 16 µg/mL (≈ 29.3 µM) | MIC (Staphylococcus aureus [22]): 4 µg/mL (≈ 7.33 µM) | MIC (Staphylococcus aureus [23]): 64 µg/mL (≈ 117 µM) | MIC (Staphylococcus aureus [24]): 64 µg/mL (≈ 117 µM) | MIC [25]: 128 µg/mL (≈ 235 µM) | MIC [26]: 64 µg/mL (≈ 117 µM) | MIC [27]: 128 µg/mL (≈ 235 µM) | MIC [28]: 128 µg/mL (≈ 235 µM) | MIC [29]: 64 µg/mL (≈ 117 µM) | MIC (Streptococcus pneumoniae): 16 µg/mL (≈ 29.3 µM) | MIC (Enterococcus faecium [30]): 128 µg/mL (≈ 235 µM) | MIC (Enterococcus faecium [31]): 128 µg/mL (≈ 235 µM) | MIC (Enterococcus faecium [32]): 64 µg/mL (≈ 117 µM) | MIC (Enterococcus faecalis [33]): 64 µg/mL (≈ 117 µM) | MIC (Enterococcus faecalis [34]): 8 µg/mL (≈ 14.7 µM)
